According to ChEMBL document CHEMBL2040715, “Discovery of a Potent HIV Integrase Inhibitor that Leads to a Prodrug with Significant anti-HIV Activity” (ACS Med Chem Lett, 2011):

What was measured:
[1] = Metabolic stability in human liver microsomes assessed as compound remaining at 200 uM incubated for 3 mins prior to NADPH-addition measured after 3 hrs by RP-HPLC analysis; type: ADME, Microsome; conditions: read-out: Stability
Method in brief: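 Pooled human liver microsomes were preincubated with test compound, and the reaction was started with NADPH at 37 °C. Samples were taken at several times up to 3 h and quenched with cold acetonitrile. Precipitated protein was removed by centrifugation, then HPLC with UV detection measured parent remaining, from which the in vitro half-life was derived.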

[2] = molecular target: T1, UDP-glucuronosyltransferase 1A1 (Homo sapiens, UniProt P22309); experiment: Activity at UGT1A1 in human liver microsomes at 50 uM incubated for 3 mins prior to NADPH-addition measured up to 120 mins by HPLC/UV analysis; type: ADME, Microsome
T1 sequence (P22309 whole entry): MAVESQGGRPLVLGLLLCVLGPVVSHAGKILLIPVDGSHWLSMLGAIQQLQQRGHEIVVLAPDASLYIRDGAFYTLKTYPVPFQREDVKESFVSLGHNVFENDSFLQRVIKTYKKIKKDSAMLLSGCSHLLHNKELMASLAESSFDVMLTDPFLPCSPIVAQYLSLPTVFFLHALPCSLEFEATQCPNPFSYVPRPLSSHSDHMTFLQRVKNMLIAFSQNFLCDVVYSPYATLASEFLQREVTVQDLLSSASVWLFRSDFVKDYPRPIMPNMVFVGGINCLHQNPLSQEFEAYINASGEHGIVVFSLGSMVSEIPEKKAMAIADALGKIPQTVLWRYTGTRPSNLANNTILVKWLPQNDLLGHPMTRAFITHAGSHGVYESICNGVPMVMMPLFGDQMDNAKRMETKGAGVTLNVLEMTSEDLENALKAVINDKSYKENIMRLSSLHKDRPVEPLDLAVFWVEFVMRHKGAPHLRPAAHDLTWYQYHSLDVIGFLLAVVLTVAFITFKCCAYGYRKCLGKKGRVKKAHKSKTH

[3] = molecular target: T2, UDP-glucuronosyltransferase 1A4 (Homo sapiens, UniProt P22310); experiment: Activity at UGT1A4 in human liver microsomes at 50 uM incubated for 3 mins prior to NADPH-addition measured up to 120 mins by HPLC/UV analysis; type: ADME, Microsome
T2 sequence (P22310 whole entry): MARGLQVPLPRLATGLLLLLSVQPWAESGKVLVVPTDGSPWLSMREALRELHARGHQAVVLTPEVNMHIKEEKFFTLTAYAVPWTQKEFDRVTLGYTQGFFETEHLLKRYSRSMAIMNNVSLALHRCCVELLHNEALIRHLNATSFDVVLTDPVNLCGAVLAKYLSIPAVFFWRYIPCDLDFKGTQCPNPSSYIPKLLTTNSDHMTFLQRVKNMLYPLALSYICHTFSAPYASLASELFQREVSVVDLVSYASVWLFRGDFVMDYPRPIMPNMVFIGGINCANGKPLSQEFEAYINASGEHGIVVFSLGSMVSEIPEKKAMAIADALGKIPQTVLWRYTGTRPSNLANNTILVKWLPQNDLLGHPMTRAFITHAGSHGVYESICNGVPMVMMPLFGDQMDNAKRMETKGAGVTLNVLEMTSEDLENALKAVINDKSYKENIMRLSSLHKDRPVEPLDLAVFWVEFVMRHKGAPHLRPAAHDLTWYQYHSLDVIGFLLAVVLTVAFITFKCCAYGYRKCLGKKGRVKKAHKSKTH

[4] = molecular target: T3, UDP-glucuronosyltransferase 2B7 (Homo sapiens, UniProt P16662); experiment: Activity at UGT2B7 in human liver microsomes at 50 uM incubated for 3 mins prior to NADPH-addition measured up to 120 mins by HPLC/UV analysis; type: ADME, Microsome
T3 sequence (P16662 whole entry): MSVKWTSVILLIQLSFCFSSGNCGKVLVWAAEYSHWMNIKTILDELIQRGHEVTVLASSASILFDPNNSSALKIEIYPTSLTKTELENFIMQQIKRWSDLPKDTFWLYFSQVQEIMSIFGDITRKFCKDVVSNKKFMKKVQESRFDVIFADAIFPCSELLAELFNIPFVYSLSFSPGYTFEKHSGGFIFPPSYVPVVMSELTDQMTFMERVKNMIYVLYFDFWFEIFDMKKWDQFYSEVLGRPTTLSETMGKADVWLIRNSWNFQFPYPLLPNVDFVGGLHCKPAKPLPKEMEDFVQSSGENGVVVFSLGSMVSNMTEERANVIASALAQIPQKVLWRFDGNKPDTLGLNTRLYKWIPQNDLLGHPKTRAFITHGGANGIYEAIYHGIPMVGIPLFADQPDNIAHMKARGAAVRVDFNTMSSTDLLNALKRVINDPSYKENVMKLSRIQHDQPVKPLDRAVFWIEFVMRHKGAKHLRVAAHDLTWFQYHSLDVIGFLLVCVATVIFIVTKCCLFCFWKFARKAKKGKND

[5] = molecular target: T4, UDP-glucuronosyltransferase 1A9 (Homo sapiens, UniProt O60656); experiment: Activity at UGT1A9 in human liver microsomes at 50 uM incubated for 3 mins prior to NADPH-addition measured up to 120 mins by HPLC/UV analysis; type: ADME, Microsome
T4 sequence (O60656 whole entry): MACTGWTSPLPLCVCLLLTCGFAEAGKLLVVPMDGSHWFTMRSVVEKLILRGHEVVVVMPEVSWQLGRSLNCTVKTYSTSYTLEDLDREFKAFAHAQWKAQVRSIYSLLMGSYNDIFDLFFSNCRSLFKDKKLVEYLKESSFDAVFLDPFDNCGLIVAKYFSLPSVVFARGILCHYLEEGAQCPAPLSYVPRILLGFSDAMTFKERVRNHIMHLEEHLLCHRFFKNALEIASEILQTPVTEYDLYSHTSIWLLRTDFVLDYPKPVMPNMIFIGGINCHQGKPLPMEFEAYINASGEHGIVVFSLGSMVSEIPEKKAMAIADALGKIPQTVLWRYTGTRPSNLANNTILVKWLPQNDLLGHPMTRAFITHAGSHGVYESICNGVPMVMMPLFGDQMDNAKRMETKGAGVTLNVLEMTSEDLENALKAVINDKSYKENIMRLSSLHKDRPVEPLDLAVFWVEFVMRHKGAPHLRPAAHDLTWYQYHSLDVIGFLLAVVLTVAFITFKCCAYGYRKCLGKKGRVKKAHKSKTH

Cytochrome P450 2D6 = Cytochrome P450 2D6 (Homo sapiens, UniProt P10635); experiment: Inhibition of CYP2D6 in human liver microsomes using dextromethorphan as substrate incubated for 3 mins prior to NAPDH-addition measured after 60 mins by RP-HPLC analysis
Cytochrome P450 2D6, sequence (P10635 whole entry): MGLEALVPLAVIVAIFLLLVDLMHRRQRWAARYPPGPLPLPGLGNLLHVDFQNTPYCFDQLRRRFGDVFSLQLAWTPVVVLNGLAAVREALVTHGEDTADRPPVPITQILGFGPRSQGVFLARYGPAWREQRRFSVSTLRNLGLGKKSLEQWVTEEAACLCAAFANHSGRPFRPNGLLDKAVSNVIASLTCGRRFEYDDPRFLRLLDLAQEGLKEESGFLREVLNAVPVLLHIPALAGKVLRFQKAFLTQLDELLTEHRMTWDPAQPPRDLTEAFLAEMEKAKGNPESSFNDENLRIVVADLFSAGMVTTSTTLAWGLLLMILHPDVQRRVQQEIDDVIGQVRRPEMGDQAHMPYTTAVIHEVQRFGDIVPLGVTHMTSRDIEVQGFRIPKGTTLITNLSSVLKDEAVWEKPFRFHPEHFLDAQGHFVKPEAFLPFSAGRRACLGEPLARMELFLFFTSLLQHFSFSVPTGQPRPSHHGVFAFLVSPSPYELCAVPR

O=C(O)/C(O)=C/C(=O)c1cc(Cc2ccc(F)cc2F)cn(Cc2ccccc2F)c1=O
remaining at 3 h, 200 µM [1]: 80% | Activity [2]: Not Active | Activity [3]: Not Active | Activity [4]: Not Active | Activity [5]: Not Active | IC50 (Cytochrome P450 2D6): > 200 µM
